≈ marks a conversion by molar mass, not a printed value.
How the values were obtained:
[1] = Solubility of compound at pH 1.2 by HPLC analysis; assay type: physicochemical; details: buffer
[2] = Solubility of compound at pH 2.2 by HPLC analysis; assay type: physicochemical; details: buffer
[3] = Solubility of compound at pH 4.5 by HPLC analysis; assay type: physicochemical; details: buffer
[4] = Solubility of compound at pH 7.4 by HPLC analysis; assay type: physicochemical; details: buffer
[5] = Solubility of compound at pH 10.2 by HPLC analysis; assay type: physicochemical; details: buffer
Plasma [6] = assay: Metabolic stability in rat plasma by LC-MS/MS analysis; assay type: ADME, cell-free
How it was run: (§1)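 Plasma stability is expressed as % compound remaining after incubation in plasma.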

Plasma [7] = assay: Metabolic stability in human plasma by LC-MS/MS analysis; assay type: ADME, cell-free; how it was run: as §1
[8] = Metabolic stability in mouse liver microsomes after 30 mins by LC-MS/MS analysis; assay type: ADME; details: read-out: Stability
How it was run: (§2)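 Compounds are incubated with liver microsomes for 30 min, and the result is expressed as % parent remaining (% metabolic stability).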

[9] = Metabolic stability in rat liver microsomes after 30 mins by LC-MS/MS analysis; assay type: ADME; details: read-out: Stability; how it was run: as §2
[10] = Metabolic stability in human liver microsomes after 30 mins by LC-MS/MS analysis; assay type: ADME; details: read-out: Stability; how it was run: as §2
[11] = Plasma protein binding in human; assay type: ADME, cell-free; details: read-out: PPB (converted)
[12] = Cmax in BALB/c mouse brain at 10 mg/kg, po by LC-MS/MS analysis; assay type: ADME, organism-based; set-up: dose 10 mg/kg, route oral
How it was run: (§3)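 Single oral 10 mg/kg dose, with 2 animals per group. Brain and plasma sampled; brain Cmax is reported as μg/g and brain AUC0-t and AUC0-inf as μg·h/g. Brain-to-plasma ratios are derived from AUC values, and also from Cmax.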

Brain [13] = assay: AUC (0 to t) in BALB/c mouse brain at 10 mg/kg, po by LC-MS/MS analysis; assay type: ADME, organism-based; details: in vivo; how it was run: as §3
Brain [14] = assay: AUC (0 to infinity) in BALB/c mouse brain at 10 mg/kg, po by LC-MS/MS analysis; assay type: ADME, organism-based; set-up: dose 10 mg/kg, time infinity, route oral; details: in vivo; how it was run: as §3
[15] = Cmax in BALB/c mouse plasma at 10 mg/kg, po by LC-MS/MS analysis; assay type: ADME, organism-based; set-up: dose 10 mg/kg, route oral; how it was run: as §3
[16] = AUC (0 to t) in BALB/c mouse plasma at 10 mg/kg, po by LC-MS/MS analysis; assay type: ADME, organism-based; how it was run: as §3
[17] = AUC (0 to infinity) in BALB/c mouse plasma at 10 mg/kg, po by LC-MS/MS analysis; assay type: ADME, organism-based; set-up: dose 10 mg/kg, time infinity, route oral; how it was run: as §3
[18] = Ratio of Cmax in brain to plasma in BALB/c mouse at 10 mg/kg, po; assay type: ADME, organism-based; how it was run: as §3
[19] = Ratio of AUC (0 to t) in brain to plasma in BALB/c mouse at 10 mg/kg, po; assay type: ADME, organism-based; how it was run: as §3
[20] = Ratio of AUC (0 to infinity) in brain to plasma in BALB/c mouse at 10 mg/kg, po; assay type: ADME, organism-based; how it was run: as §3
Streptococcus pneumoniae [21] = assay: Antibacterial activity against Streptococcus pneumoniae ATCC 49619 by microbroth dilution method; assay type: functional
How it was run: (§4)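 MIC is determined by broth microdilution and expressed in μg/mL.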

Streptococcus pneumoniae [22] = assay: Antibacterial activity against Streptococcus pneumoniae ATCC 6303 by microbroth dilution method; assay type: functional; how it was run: as §4
Streptococcus pneumoniae [23] = assay: Antibacterial activity against linezolid-resistant Streptococcus pneumoniae 6303 by microbroth dilution method; assay type: functional; how it was run: as §4
Streptococcus pneumoniae [24] = assay: Antibacterial activity against pencillin-resistant erm+ve Streptococcus pneumoniae ATCC 700904 by microbroth dilution method; assay type: functional; how it was run: as §4
Neisseria meningitidis [25] = assay: Antibacterial activity against clinical isolate Neisseria meningitidis E-63 by microbroth dilution method; assay type: functional
How it was run: (§5)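 Minimum inhibitory concentration (MIC) read by broth microdilution and reported in μg/mL. The same microbroth screen was run on the broader panel of facultative bacteria.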

Neisseria meningitidis [26] = assay: Antibacterial activity against clinical isolate Neisseria meningitidis M-1 by microbroth dilution method; assay type: functional; how it was run: as §5
Neisseria meningitidis [27] = assay: Antibacterial activity against clinical isolate Neisseria meningitidis 306 by microbroth dilution method; assay type: functional; how it was run: as §5
Neisseria meningitidis [28] = assay: Antibacterial activity against clinical isolate Neisseria meningitidis E-95 by microbroth dilution method; assay type: functional; how it was run: as §5
Neisseria meningitidis [29] = assay: Antibacterial activity against clinical isolate Neisseria meningitidis 184 by microbroth dilution method; assay type: functional; how it was run: as §5

SMILES | solubility [1] [µM] | solubility [2] [µM] | solubility [3] [µM] | Stability (Plasma [6]) [%] | Stability (Plasma [7]) [%] | remaining at 0.5 h [8] [%] | remaining at 0.5 h [9] [%] | remaining at 0.5 h [10] [%] | Cmax [12] [ng/g] | AUCt (Brain [13]) [µg·h/g] | AUC (Brain [14]) [µg·h/g] | Cmax [15] [ng/mL] | AUC(0-t) [16] [ng·h/mL] | AUC(0-inf) [17] [ng·h/mL] | MIC (Streptococcus pneumoniae [23]) [µg/mL] | MIC (Neisseria meningitidis [25]) [µg/mL] | MIC (Neisseria meningitidis [26]) [µg/mL] | MIC (Neisseria meningitidis [27]) [µg/mL] | MIC (Neisseria meningitidis [28]) [µg/mL] | MIC (Neisseria meningitidis [29]) [µg/mL] | also measured
CC(=O)NC[C@H]1CN(c2ccc(N3CC[Si](C)(C)CC3)c(F)c2)C(=O)O1 | 50 (≈ 19 µg/mL) | 50 (≈ 19 µg/mL) | 41 (≈ 15.6 µg/mL) | 97.3 | 100 | 40.8 | 10.8 | 48.9 | 1330 | 3.01 | 3.05 | 1050 | 1780 | 1800 | > 32 | 32 (≈ 84.3 µM) | > 32 | > 32 | > 32 | > 32 | solubility [4]: 40 µM (≈ 15.2 µg/mL); solubility [5]: 41 µM (≈ 15.6 µg/mL); fraction unbound [11]: 0.0567; Kp [18]: 1.27; Kp [19]: 1.69; Kp [20]: 1.69; MIC (Streptococcus pneumoniae [21]): 8 µg/mL (≈ 21.1 µM); MIC (Streptococcus pneumoniae [22]): 4 µg/mL (≈ 10.5 µM); MIC (Streptococcus pneumoniae [24]): 4 µg/mL (≈ 10.5 µM)
COC(=S)NC[C@H]1CN(c2ccc(N3CC[Si](C)(C)CC3)c(F)c2)C(=O)O1 | 48 (≈ 19.8 µg/mL) | 47 (≈ 19.3 µg/mL) | 9 (≈ 3.7 µg/mL) | 100 | 100 | 15.2 | 5.7 | 43 | 1470 | 3.11 | 3.24 | 370 | 870 | 930 | 32 (≈ 77.8 µM) | 32 (≈ 77.8 µM) | 32 (≈ 77.8 µM) | 32 (≈ 77.8 µM) | 32 (≈ 77.8 µM) | 32 (≈ 77.8 µM) | solubility [4]: 2 µM (≈ 0.823 µg/mL); solubility [5]: 2 µM (≈ 0.823 µg/mL); Kp [18]: 3.96; Kp [19]: 3.57; Kp [20]: 3.49; MIC (Streptococcus pneumoniae [21]): 4 µg/mL (≈ 9.72 µM); MIC (Streptococcus pneumoniae [22]): 4 µg/mL (≈ 9.72 µM); MIC (Streptococcus pneumoniae [24]): 4 µg/mL (≈ 9.72 µM)
CC(=O)NC[C@H]1CN(c2ccc(N3CCOCC3)c(F)c2)C(=O)O1 [LINEZOLID] | – | – | – | 100 | 100 | 100 | 88.3 | 100 | 450 | 0.83 | 0.9 | 3650 | 7580 | 7700 | 32 (≈ 94.9 µM) | 8 (≈ 23.7 µM) | 8 (≈ 23.7 µM) | 8 (≈ 23.7 µM) | 8 (≈ 23.7 µM) | 8 (≈ 23.7 µM) | fraction unbound [11]: 0.74
CC(=O)NC[C@H]1CN(c2cc(F)c(N3CC[Si](C)(C)CC3)c(F)c2)C(=O)O1 | 48 (≈ 19.1 µg/mL) | 43 (≈ 17.1 µg/mL) | 20 (≈ 7.95 µg/mL) | 94.7 | 100 | 68.4 | 9.6 | 69.8 | 5580 | 14.74 | 16.44 | 2020 | 5800 | 6210 | > 32 | > 32 | > 32 | > 32 | > 32 | > 32 | solubility [4]: 17 µM (≈ 6.76 µg/mL); solubility [5]: 20 µM (≈ 7.95 µg/mL); fraction unbound [11]: 0.004; Kp [18]: 2.76; Kp [19]: 2.54; Kp [20]: 2.65; MIC (Streptococcus pneumoniae [21]): 16 µg/mL (≈ 40.3 µM); MIC (Streptococcus pneumoniae [22]): 8 µg/mL (≈ 20.1 µM); MIC (Streptococcus pneumoniae [24]): 16 µg/mL (≈ 40.3 µM)

Reference: ChEMBL document CHEMBL3751664, “Design, Synthesis, and Identification of Silicon Incorporated Oxazolidinone Antibiotics with Improved Brain Exposure” (ACS Med Chem Lett, 2015)
